Compound activity: PubChem, several laboratories
Compounds with a hit are over-represented: about 2.8% of the library has one in this group of screens.
NPY-Y2 antag: blocks the human neuropeptide Y Y2 receptor; P49146; NPY-Y2 expressing cells, antagonist mode; inhibition, % at 2.7 µM; 0.99% of 140,000 active; AID 793; in the data active = inhibition above about 17%;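 note: 0% = vehicle with agonist challenge and 100% = reference antagonist with challenge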
Target sequence (P49146 whole entry, looked up): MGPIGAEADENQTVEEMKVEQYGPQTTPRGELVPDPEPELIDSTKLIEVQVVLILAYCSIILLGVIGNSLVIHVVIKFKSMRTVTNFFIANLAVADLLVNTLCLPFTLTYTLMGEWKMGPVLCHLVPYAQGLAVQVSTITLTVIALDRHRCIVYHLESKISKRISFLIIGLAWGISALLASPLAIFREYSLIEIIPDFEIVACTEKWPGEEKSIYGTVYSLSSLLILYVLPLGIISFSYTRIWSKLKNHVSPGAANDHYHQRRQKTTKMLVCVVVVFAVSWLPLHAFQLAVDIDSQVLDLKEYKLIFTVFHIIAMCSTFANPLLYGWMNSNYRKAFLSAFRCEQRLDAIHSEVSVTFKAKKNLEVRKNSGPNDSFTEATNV
NPY1 pot ag: human NPY-Y1 potentiation or agonism, primary screen | AID 1304 | 0.37% of 220,000 active | activation, % at 3.6 µM | P25929 | NPY-Y1 expressing cells, potentiator/agonist activation; in the data active = activation above about 33%, passing the limit was not always enough;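 note: cells stimulated with NPY at EC10 then isoproterenol at EC100; 0% = low agonist plus stimulus and 100% = saturating agonist plus stimulus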
EP2 modulator: modulates human prostaglandin E2 receptor EP2 signaling; P43116; 0.83% of 260,000 active; EP2-expressing cells, cAMP HTRF FRET, PGE2 co-stimulation; induction, % at 25 µM;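 active = compounds whose cAMP rise, as percent of the full-agonist control response, exceeds 60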;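 note: rat C6 glioma line stably carrying human EP2 under a CMV promoter; the protocol text gives 20 µM as final concentration; 100% = response of wells given 1 µM PGE2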
NPY-Y1 antag: blocks the human neuropeptide Y Y1 receptor; P25929; HEK293-CNG Y1 cells, membrane potential fluorescence; NPY at EC95, then isoproterenol; inhibition, % at 3.6 µM; 1% of 200,000 active; AID 1040;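 active = inhibition above the campaign mean inhibition of all tested compounds plus 3 SD, cut at about 20% in these data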;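 note: 0% = DMSO wells given NPY plus isoproterenol and 100% = isoproterenol alone without NPY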
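Test system: HEK293 cells co-expressing NPY Y1 receptor and cyclic-nucleotide gated channel; Also added: NPY (25 nM), isoproterenol (1 µM), Ro 20-1724 (25 µM); Compound dosing: one concentration, 3.6 µM, in 0.4% DMSO; Timing: dye 3 h, compound 60 min room temperature, stimulation 45 min; Technique: Membrane-potential fluorescent dye readout.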
NPY-Y2 PAM-ag: potentiators or agonists of human neuropeptide Y receptor Y2 | cells expressing NPY-Y2, potentiator/agonist read-out | activation, % at 3.6 µM | 0.45% of 220,000 active | AID 1359; in the data active = activation above about 27%;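 note: cells stimulated with NPY near EC25 plus isoproterenol at EC100; 0% = vehicle plus submaximal agonist and 100% = vehicle plus saturating agonist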
PGE2 EP2 inh: blocks the human prostaglandin E2 receptor EP2; C6 glioma cells expressing human EP2, cAMP TR-FRET; cells stimulated with saturating PGE2; inhibition, % at 25 µM; 0.52% of 260,000 active;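 active = percent inhibition above 40 after rounding to a whole number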;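 note: rat C6 glioma host cells with rolipram phosphodiesterase inhibitor present; the protocol text gives 20 µM as final concentration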
The depositor's hits bear a star; . = no result given; ! = not confirmed by another sample.

SMILES | NPY-Y2 antag | NPY1 pot ag | EP2 modulator | NPY-Y1 antag | NPY-Y2 PAM-ag | PGE2 EP2 inh
O=C1/C(=C/c2cccs2)Cc2ccccc21 | 6 | 13 | 10 | -1 | 9 | 5
COc1cccc(NS(=O)(=O)CC23CCC(CC2=O)C3(C)C)c1 (centres undefined) | 0 | -10 | 50 | -1 | -17 | 4
CCN1CCN(C(c2cc3cc(C)ccc3[nH]c2=O)c2nnnn2Cc2ccc(OC)cc2)CC1 (centres undefined) | . | . | -46 | . | . | 12
Cc1cccc(C2(c3cccc(C)c3)OC(=O)c3ccccc32)c1 | 16 | 2 | 38 | 7 | -6 | 1
COc1ccc2[nH]c(=O)c(CN(Cc3cccs3)C(c3nnnn3C(C)(C)C)C(C)C)cc2c1 (centres undefined) | . | . | 69* | . | . | 14
CCc1ccc2nc3sc(C(=O)N4CCCC(C)C4)c(N)c3cc2c1 (centres undefined) | . | . | -136 | . | . | 11
O=S1(=O)c2ccccc2N=NN1Cc1ccc(Cl)cc1 | 2 | 11 | -23 | -2 | -1 | 43*
COc1ccc(C(=O)n2cnnc2N)cc1OC | . | . | -21 | . | . | 8
Cc1cc(C)c2[nH]c(=O)c(CN(Cc3ccco3)C(c3nnnn3C(C)(C)C)C(C)C)cc2c1 (centres undefined) | . | . | 70* | . | . | 15
O=C(CSc1nnc(Cc2cccs2)n1Cc1ccco1)Nc1ccc(Cl)cc1Cl | 23* | -20 | 36 | 31* | -6 | 3
CC(C)(C)C(=O)N1CCC[C@@H]1Cn1nc(-c2cccs2)ccc1=O | . | . | -26 | . | . | 4
O=C(Cn1nnc2ccccc21)Nc1nc(-c2ccccc2)cs1 | . | . | -9 | . | . | 11
Cc1cnc(C(=O)N[C@H](Cn2nc(-c3ccc(F)c(F)c3)ccc2=O)C(C)C)cn1 | . | . | -36 | . | . | .
CC1(C)CC(NC(=O)c2ccccc2C(=O)NC2CC(C)(C)NC(C)(C)C2)CC(C)(C)N1 | . | 16 | 9 | -1 | -7 | 15
CCOc1nc(-c2ccc(C)cc2)ccc1-c1noc(COC)n1 | 0 | -33 | 43 | 8 | -10 | 10
Cc1cc(Br)ccc1NC(=O)CNC(=O)CN1C(=O)NC2(CCCCCC2)C1=O | -1 | 27 | 11 | -6 | 23 | 18
CCCc1nc(SCC(=O)Nc2nc(C)c(C)s2)c2ccccc2n1 | . | . | 63* | . | . | 8
CCCCOC(=O)c1cc(C)nc2ccc(Br)cc12 | 4 | 101* | 46 | 7 | 31* | 20
CCc1cc2cccc(C)c2nc1SCC(=O)N1CCCC1 | . | . | 65* | . | . | 8
CCN(Cc1ccccc1)C(c1ccccn1)c1nnnn1C1CCCCC1 (centres undefined) | -1 | -12 | 64*! | 4 | 5 | 11
CN1CCC[C@H]1c1cccnc1.O=C(O)c1ccccc1O.O=C([OH2+])c1ccccc1O.O=C([OH2+])c1ccccc1O.O=C([OH2+])c1ccccc1O.[Mn] | . | . | 31 | . | . | 42*
Cc1cccc2cc(C(c3nnnn3C(C)(C)C)N(Cc3ccccc3)Cc3ccco3)c(=O)[nH]c12 (centres undefined) | . | . | 36 | . | . | 6
CC1(C)N([O-])c2cc([N+](=O)[O-])ccc2[N+]1=O | . | 10 | -45 | . | -1 | 87*
Cc1cc(N/N=C/c2ccccc2Cl)nc(NCc2ccccc2)n1 | 19* | -72 | -7 | 25* | -14 | 11
Cc1c(O)c(CN(C)C)cc2c1oc(=O)c1ccccc12 | . | 84* | 12 | . | 51* | 5
SMILES | NPY-Y2 antag | NPY1 pot ag | EP2 modulator | NPY-Y1 antag | NPY-Y2 PAM-ag | PGE2 EP2 inh
Cn1c(=O)c2[nH]c(CS(=O)(=O)Cc3nc4c([nH]3)c(=O)n(C)c(=O)n4C)nc2n(C)c1=O | . | . | 34 | . | . | 50*
N#Cc1c(-c2cccnc2)cc(-c2cccs2)[nH]c1=O | . | . | -16 | . | . | 5
Cc1nn(-c2ccccc2)c(C)c1/C=N/NC(=O)CSc1nnc(SCc2ccc(Cl)cc2)s1 | 6 | 17 | 45 | -1 | 2 | 7
CCC(C)NS(=O)(=O)c1ccc(S(=O)(=O)N(CCc2ccc(OC)c(OC)c2)Cc2cccs2)cc1 (centres undefined) | 31* | -90 | 6 | 35* | -25 | 7
COC(=O)c1ccc(-c2ccco2)n1Cc1cc(C)ccc1C | 5 | 13 | 62* | 3 | 7 | 6
CC(C)c1ccc(C(C(=O)NC2CCCC2)N(Cc2ccc3c(c2)OCO3)C(=O)c2ccco2)cc1 (centres undefined) | . | . | 46 | . | . | 6
O=C(c1ccco1)N1N=C(c2ccc(Cl)cc2)CC1(O)C(F)(F)F (centres undefined) | . | 0 | 61* | 1 | -10 | 7
COCC(=O)N1CCN(c2ccc([N+](=O)[O-])cc2)CC1 | 4 | 42* | 14 | -5 | 19 | 20
CCN(CC)C(=S)SSC(=S)N(CC)CC | -3 | 1 | -36 | 4 | 5 | 60*!
COC(=O)[C@H]1CN(C(=O)c2ccc(Cn3cccn3)o2)C[C@@H]1c1ccc(F)cc1 | . | . | -22 | . | . | .
CCOC(=O)c1cc(OC(=O)c2cccc([N+](=O)[O-])c2)n(-c2ccccc2)n1 | -1 | -20 | 16 | -5 | -4 | 8
O=C(O)C[C@H]1OCC=C2C[N+]3([O-])CC[C@@]45c6ccccc6N[C@@H]4[C@@H]1[C@@H]2C[C@H]53 (some centres undefined) | . | . | -5 | . | . | 54*
CCOC(=O)C1=C(COCCN)NC(C)=C(C(=O)OC)C1c1ccccc1Cl (centres undefined) | . | . | 5 | . | . | 24
Cc1cc2ccccn2c1C(=O)c1ccc(N/N=C/c2ccc(C(=O)O)cc2)c([N+](=O)[O-])c1 | . | 21 | 17 | . | -20 | 4
COc1ccc(OCc2nnc(SCC(=O)Nc3nccs3)n2C)cc1 | . | . | -4 | . | . | 8
Cc1ccc(S(=O)(=O)C2CS(=O)(=O)CC2O)cc1 (centres undefined) | -2 | 4 | 6 | 4 | 7 | 9
Fc1ccc(C2CC(c3ccco3)=Nc3ccccc3S2)cc1 (centres undefined) | . | -8 | 62* | 2 | 3 | 4
CC1=NOC(=O)/C1=C/c1ccc2c(c1)OCO2 | . | -2 | -66 | 1 | 5 | 61*
Cc1oc2c(c1C(=O)O)C(=O)c1ccccc1C2=O | . | -8 | -41 | -3 | -4 | 14
Cc1cc2n(n1)C(c1ccc(C(=O)O)cc1)Nc1ccccc1-2 (centres undefined) | . | . | 6 | . | . | 8
CC(C)c1cc(C(F)(F)F)nc(NNc2nc(C(C)C)cc(C(F)(F)F)n2)n1 | . | . | 42 | . | . | 48*
COC(=O)N/N=C/c1cn(Cc2ccccc2F)c2ccccc12 | . | -4 | -42 | . | 29 | 8
O=C(Nc1ccc(-c2noc(-c3cccs3)n2)cc1)c1cccnc1 | 0 | 7 | -7 | -3 | 8 | 69*
O=C(CN1CCC(O)(c2ccccn2)CC1)Nc1ccc2c(c1)OCCO2 | . | . | -10 | . | . | .
CCc1cccc2[nH]c3cc([N+](=O)[O-])ccc3c12 | . | -1 | 65* | . | -21 | 7
ONC(=Nc1ccccc1Cl)c1ccccc1Cl | . | 34 | 71* | . | 21 | 7
